# Experimental data pooled from the literature.
# Each line is one published result; the experiments were not run side by side.
# Observed: metabolic stability
# Species: human
Compound,medium,concentration,time,pH,measurement,result
O=C(O[C@H]1CCC[C@@]2(C1)OOC1(O2)C2CC3CC(C2)CC1C3)N1CCCCC1 (stereo partly shown),liver microsomes,,,,microsomal CLint,< 11.6 µL/min/mg
CC(C)C[C@H](NC(=O)[C@@H]1COCCCCCCC(=O)NCC(=O)N2CCC[C@H]2C(=O)N1)C(=O)[C@@]1(C)CO1,liver microsomes,2 µM,1 h,,scaled CLint,51.7 mL/min/kg
Cn1c(=O)ccc2ccc(F)c(CCNC[C@H]3CN(c4cnc5c(n4)NC(=O)CO5)C(=O)O3)c21,hepatocytes,0.5 µM,,,hepatocyte CLint,2 µL/min/10⁶ cells
COCC1=N[C@@]2(O)[C@H](C(=O)N(C)OC)[C@@H](c3ccccc3)[C@]3(c4ccc(OC)cc4)Oc4cc(OC)cc(OC)c4[C@]23N1,liver microsomes,1 µM,,pH 7.4,microsomal CLint,55.8 µL/min/mg
C[C@]12CC[C@H]3[C@@H](CCC4=CC(=O)CC[C@@]43C)[C@@H]1CC[C@@H]2O,hepatocytes,1 µM,,,hepatocyte CLint,110 µL/min/10⁶ cells
Cc1ncc2n1-c1ccc(Cl)cc1C(c1ccccc1F)=NC2,hepatocytes,0.5 µM,,pH 7.4,hepatocyte CLint,57.7 µL/min/10⁶ cells
CNC(C)Cc1ccc2nsnc2c1 (stereo not shown),liver microsomes,0.5 µM,,,scaled CLint,11.2 mL/min/kg
COc1ccc2c(c1)[C@]13CCCC[C@@H]1[C@H](C2)N(C)CC3,hepatocytes,0.5 µM,,pH 7.4,hepatocyte CLint,19 µL/min/10⁶ cells
CN1C(=O)Cc2ccc(F)c(CCNCC[C@H]3CN(c4ccc5c(n4)NC(=O)CO5)C(=O)O3)c21,hepatocytes,0.5 µM,,,hepatocyte CLint,< 8.2 µL/min/10⁶ cells
CONC(=O)[C@H]1[C@@H](O)[C@@]2(O)c3c(OC)cc(OC)cc3O[C@@]2(c2ccc(OC)cc2)[C@@H]1c1ccccc1,liver microsomes,,,,microsomal CLint,11.6 µL/min/mg
